In general, IC50 refers to the point on the concentration scale where inhibition reaches its midpoint. The term fraction unbound denotes free concentration divided by total concentration. What is called bioavailability is the share of a dose that reaches the circulation, judged against a reference dose that is usually intravenous. What is called solubility is how much of the substance goes into solution per volume. In general, AUC(0-inf) refers to total exposure, with the tail of the curve extrapolated. One may read the clearance as the volume of plasma or blood freed of the substance per unit of time.

In brackets after ≈: the same amount, converted by molar mass.

Data set [1] is described as follows: Selectivity ratio of IC50 for human CYP11B1 expressed in human renal leiomyoblastoma cells harboring FDXR/FDX to IC50 for human CYP11B2 expressed in human renal leiomyoblastoma cells harboring FDXR/FDX. It counts as cell-based. In short, it runs like this:
(§1)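 Cells with endogenous FDXR/FDX and no detectable CYP11B activity, stably transfected (CMV promoter, neomycin selection, G-418 400 µg/mL) with CYP11B1 or CYP11B2 of the named species. Assayed in DMEM/F12 with 2.5% charcoal-treated FCS. Substrate 1 µM 11-deoxycorticosterone (B2) or 11-deoxycortisol (B1), 16 hr. Aldosterone or cortisol in supernatant measured by HTRF. IC50 from 4-parameter MMF fit; selectivity factor is the B1/B2 IC50 ratio.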

The next data set deals with Cytochrome P450 3A4 (Homo sapiens, UniProt P08684). Briefly: Inhibition of CYP3A4 (unknown origin). It counts as ADME.
Another data set deals with Cytochrome P450 2C9 (Homo sapiens, UniProt P11712). Briefly: Inhibition of CYP2C9 (unknown origin). Format: ADME.
Data set [2] deals with T1, Cytochrome P450 11B1, mitochondrial (Homo sapiens, UniProt P15538).
T1 sequence (P15538 whole entry): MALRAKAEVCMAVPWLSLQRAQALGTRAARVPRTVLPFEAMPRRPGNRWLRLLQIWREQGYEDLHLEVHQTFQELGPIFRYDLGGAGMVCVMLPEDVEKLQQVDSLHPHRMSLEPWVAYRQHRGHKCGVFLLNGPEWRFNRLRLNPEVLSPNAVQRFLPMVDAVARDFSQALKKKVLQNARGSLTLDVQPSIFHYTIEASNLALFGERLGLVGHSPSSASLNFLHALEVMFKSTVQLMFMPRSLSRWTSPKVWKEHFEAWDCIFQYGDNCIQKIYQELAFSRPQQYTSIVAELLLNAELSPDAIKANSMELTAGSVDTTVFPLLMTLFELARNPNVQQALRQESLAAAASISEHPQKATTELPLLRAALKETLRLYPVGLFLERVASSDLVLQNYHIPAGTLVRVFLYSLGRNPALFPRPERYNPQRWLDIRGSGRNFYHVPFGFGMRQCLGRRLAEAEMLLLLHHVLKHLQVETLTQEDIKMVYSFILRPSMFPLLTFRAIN
Kind of data set: Inhibition of human CYP11B1 expressed in human renal leiomyoblastoma cells harboring FDXR/FDX using 1-deoxycortisol as substrate by HTRF assay. It counts as ADME, cell-based. In short, it runs like this:
as §1
(In general: In TR-FRET formats the signal depends on donor and acceptor labels being close together.)

Data set [3] deals with T2, Cytochrome P450 11B2, mitochondrial (Homo sapiens, UniProt P19099).
T2 sequence (P19099 whole entry): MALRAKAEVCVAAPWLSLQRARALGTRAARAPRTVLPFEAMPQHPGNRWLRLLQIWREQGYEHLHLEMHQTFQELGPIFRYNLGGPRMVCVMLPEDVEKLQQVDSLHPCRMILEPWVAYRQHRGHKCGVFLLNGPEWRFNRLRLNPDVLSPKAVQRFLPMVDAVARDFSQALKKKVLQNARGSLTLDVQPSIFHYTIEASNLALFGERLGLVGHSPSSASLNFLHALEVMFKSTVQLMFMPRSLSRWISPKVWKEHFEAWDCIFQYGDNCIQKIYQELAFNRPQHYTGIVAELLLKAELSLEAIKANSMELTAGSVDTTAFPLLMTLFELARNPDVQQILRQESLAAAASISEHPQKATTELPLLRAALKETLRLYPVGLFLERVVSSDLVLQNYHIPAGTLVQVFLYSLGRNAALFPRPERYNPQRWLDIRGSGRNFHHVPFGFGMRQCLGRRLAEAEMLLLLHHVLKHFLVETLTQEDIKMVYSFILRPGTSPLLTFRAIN
Kind of data set: Inhibition of human CYP11B2 expressed in human renal leiomyoblastoma cells harboring FDXR/FDX using 1-deoxycorticosterone as substrate by HTRF assay. Format: cell-based. In short, it runs like this:
as §1

The target in another data set is Cytochrome P450 2D6 (Homo sapiens, UniProt P10635). Briefly: Inhibition of CYP2D6 (unknown origin). It counts as ADME.
A short description of data set [4]: Intrinsic clearance in mouse liver microsomes preincubated for 10 mins followed by NADPH regenerating system addition and measured up to 30 mins by LC/MS-MS analysis. It counts as ADME, Microsome. In short, it runs like this: (§2)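 Liver microsomes at 0.5 mg protein/mL in 100 mM potassium phosphate, pH 7.4. Compound preincubated 10 min at 37 °C. Intrinsic clearance scaled using the well-stirred liver model.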
For orientation: Microsomes from liver hold many membrane-bound enzymes, among them those of drug oxidation.

A short description of data set [5]: Intrinsic clearance in human liver microsomes preincubated for 10 mins followed by NADPH regenerating system addition and measured up to 30 mins by LC/MS-MS analysis. It counts as ADME, Microsome. To be noted: read-out: CLH. In short, it runs like this:
as §2

Data set [6] can be described thus: Dose normalized AUC in cynomolgus monkey. It counts as ADME, Macaca fascicularis. To be noted: in vivo.
A short description of data set [7]: Protein binding in cynomolgus monkey plasma assessed as unbound fraction at 1 uM by micro-equilibrium dialysis based LC-MS/MS analysis. It counts as ADME, cell-free, Macaca fascicularis. In short, it runs like this: (§3)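 Equilibrium dialysis of pooled rat or cynomolgus plasma against Soerensen buffer pH 7.4, 12–14 kDa cut-off membrane. Compounds tested in cassettes of 2–5 at 1 μM initial total concentration, with diazepam as control. Dialysis 5 hr at 37 °C under 5% CO₂. Unbound percentage by LC/MS-MS.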

Data set [8] can be described thus: Intrinsic clearance in cynomolgus monkey hepatocytes. Format: ADME, cell-based, Macaca fascicularis, Hepatocyte. To be noted: read-out: CLH.
Data set [9] is described as follows: Oral bioavailability in Wister-Han rat at 3 mg/kg administered as single dose by LC/MS-MS analysis. Format: ADME, organism-based. To be noted: Wistar-Han, in vivo. In short, it runs like this:
(§4)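 Male Wistar-Han rats, single dose. IV 1 mg/kg, compound at 0.5 mg/mL in NMP:saline 30/70 (v/v). Oral 3 mg/kg, 0.25 mg/mL in 2% Klucel with 0.1% Polysorbate 80. Three rats per time point. Heparinized blood taken at eight (iv) or seven (po) time points, plasma stored at -20 °C. Plasma levels by LC/MS-MS. Non-compartmental analysis.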

Data set [10] in a line: Solubility of the compound in phosphate buffer at pH 6.5 shaken for 2 hrs followed by overnight incubation. It counts as physicochemical. In short, it runs like this: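 Lyophilisation solubility assay run in duplicate from 10 mM DMSO stock. DMSO evaporated and residue redissolved in 0.05 M phosphate, pH 6.5. Stirred 1 hr, shaken 2 hr, left overnight, then filtered. Filtrate and a 1/10 dilution analysed by HPLC-UV against a four-point calibration.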

Data set [11] can be described thus: Permeability of the compound measured at 18 hrs by PAMPA. Format: ADME. To be noted: read-out: permeability. In short, it runs like this:
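PAMPA sandwich format. Donor: compound diluted to 150 μM (DMSO <2%) in 0.05 M MOPSO pH 6.5 with 0.5% glycocholic acid. Acceptor: 0.05 M MOPSO pH 6.5. Membrane of 10% egg lecithin with 0.5% cholesterol in dodecane. Donor measured at start; acceptor and donor measured at ~18 hr.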
(The PAMPA barrier holds no transporters, so it reflects passive diffusion.)

Data set [12] is described as follows: Oral bioavailability in cynomolgus monkey. Conditions: in vivo. Format: ADME, organism-based, Macaca fascicularis.
Data set [13] in a line: AUC (0 to infinity) in Wister-Han rat at 3 mg/kg, po administered as single dose by LC/MS-MS analysis. It counts as ADME, organism-based. Also on record: dose 3 mg/kg, route oral, time infinity. To be noted: Wistar-Han, in vivo. In short, it runs like this:
as §4

A short description of data set [14]: Intrinsic clearance in rat hepatocytes. To be noted: read-out: CLH. It counts as ADME, cell-based, Hepatocyte.
Data set [15] in a line: Protein binding in rat plasma assessed as unbound fraction at 1 uM by micro-equilibrium dialysis based LC-MS/MS analysis. Format: ADME, cell-free. In short, it runs like this: as §3
The nature of data set [16]: Intrinsic clearance in rat liver microsomes preincubated for 10 mins followed by NADPH regenerating system addition and measured up to 30 mins by LC/MS-MS analysis. It counts as ADME, Microsome. In short, it runs like this: as §2
Data set [17] can be described thus: Plasma clearance in Wister-Han rat at 1 mg/kg, iv administered as single dose by LC/MS-MS analysis. Format: ADME, organism-based. Conditions: Wistar-Han. In short, it runs like this: as §4
Data set [18] can be described thus: Dose normalized AUC in Wister-Han rat at 1 mg/kg, iv or 3 mg/kg, po administered as single dose by LC/MS-MS analysis. Format: ADME, organism-based. To be noted: in vivo. In short, it runs like this:
as §4

Data set [19] is described as follows: Plasma clearance in iv dosed cynomolgus monkey. It counts as ADME, organism-based, Macaca fascicularis.

Sequence of Cytochrome P450 2C9 (P11712 whole entry): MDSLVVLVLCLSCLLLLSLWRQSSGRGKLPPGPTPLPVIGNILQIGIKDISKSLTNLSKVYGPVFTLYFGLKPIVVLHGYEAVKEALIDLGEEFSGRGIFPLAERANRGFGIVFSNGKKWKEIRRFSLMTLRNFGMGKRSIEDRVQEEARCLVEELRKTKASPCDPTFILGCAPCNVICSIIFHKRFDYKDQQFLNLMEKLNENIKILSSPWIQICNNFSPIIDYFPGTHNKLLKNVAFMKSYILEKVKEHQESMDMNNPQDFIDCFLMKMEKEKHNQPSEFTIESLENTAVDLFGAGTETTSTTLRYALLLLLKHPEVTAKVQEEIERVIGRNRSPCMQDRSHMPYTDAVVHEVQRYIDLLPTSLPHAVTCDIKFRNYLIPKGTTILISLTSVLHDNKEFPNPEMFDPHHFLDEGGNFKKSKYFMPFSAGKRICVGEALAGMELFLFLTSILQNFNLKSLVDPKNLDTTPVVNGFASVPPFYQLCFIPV
Sequence of Cytochrome P450 2D6 (P10635 whole entry): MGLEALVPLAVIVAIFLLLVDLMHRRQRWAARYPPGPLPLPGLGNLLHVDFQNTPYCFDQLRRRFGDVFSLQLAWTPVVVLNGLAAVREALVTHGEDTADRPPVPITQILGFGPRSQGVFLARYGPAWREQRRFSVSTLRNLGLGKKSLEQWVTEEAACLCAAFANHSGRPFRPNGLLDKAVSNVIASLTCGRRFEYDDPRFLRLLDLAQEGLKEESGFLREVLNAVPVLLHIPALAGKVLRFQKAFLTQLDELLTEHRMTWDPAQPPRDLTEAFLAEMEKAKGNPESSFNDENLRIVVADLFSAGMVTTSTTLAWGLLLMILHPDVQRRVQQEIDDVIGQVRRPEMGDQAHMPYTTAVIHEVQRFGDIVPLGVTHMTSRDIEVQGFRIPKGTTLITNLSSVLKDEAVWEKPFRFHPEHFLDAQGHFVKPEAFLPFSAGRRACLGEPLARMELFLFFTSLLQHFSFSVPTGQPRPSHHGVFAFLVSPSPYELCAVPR
Sequence of Cytochrome P450 3A4 (P08684 whole entry): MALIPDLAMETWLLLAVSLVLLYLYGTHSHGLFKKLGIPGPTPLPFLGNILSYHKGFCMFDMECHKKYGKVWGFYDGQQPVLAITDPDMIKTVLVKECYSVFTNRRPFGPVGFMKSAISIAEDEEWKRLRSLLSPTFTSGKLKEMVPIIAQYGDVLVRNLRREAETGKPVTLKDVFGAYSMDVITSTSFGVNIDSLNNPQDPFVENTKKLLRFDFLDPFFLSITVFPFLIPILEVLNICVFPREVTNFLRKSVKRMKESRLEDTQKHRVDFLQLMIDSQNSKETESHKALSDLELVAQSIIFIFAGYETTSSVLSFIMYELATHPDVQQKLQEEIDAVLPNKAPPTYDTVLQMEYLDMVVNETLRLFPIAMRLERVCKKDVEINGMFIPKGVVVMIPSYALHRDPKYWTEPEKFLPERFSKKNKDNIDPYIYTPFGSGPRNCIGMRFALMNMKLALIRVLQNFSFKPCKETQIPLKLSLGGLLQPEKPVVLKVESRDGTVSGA

For `CC1Cc2cc(Cl)ccc2C(=O)N1c1cccnc1` (stereo unspecified), the Ratio IC50 in data set [1] is over 13. The IC50 at Cytochrome P450 3A4 is over 50 µM; on Cytochrome P450 2C9, over 50 µM; in data set [2], over 10 µM; in data set [3], 0.761 µM; on Cytochrome P450 2D6, over 50 µM.

Turning to `CC1(C)CN(c2cccnc2)C(=O)c2ccc(Cl)cc21`, the Ratio IC50 in data set [1] was over 7. Also, the IC50 was over 50 µM at Cytochrome P450 3A4; over 50 µM against Cytochrome P450 2C9; over 10 µM in data set [2]; 1.54 µM in [3]; over 50 µM against Cytochrome P450 2D6.

Consider `CC1CN(c2cccnc2)C(=O)c2ccc(Cl)cc21` (stereo unspecified), for which, in data set [1], the Ratio IC50 came to 16. Further, the predicted hepatic clearance (CLH) in [4] is 45 mL/min/kg. Besides, the IC50 against Cytochrome P450 3A4 was over 50 µM; on Cytochrome P450 2C9, over 50 µM; in [2], 2.59 µM; in data set [3], 0.164 µM; against Cytochrome P450 2D6, over 50 µM. Moreover, the predicted hepatic clearance in data set [5] was 6.6 mL/min/kg.

Turning to `Cn1cc(C(=O)N2CC3(C2)CN(c2cncc(N4C(=O)c5ccc(Cl)cc5C4(C)C)c2)C3)cn1`, in data set [1], the Ratio IC50 was 5680. For the same compound, the figures for the AUC/dose in [6] and in data set [18] were 3111 kg·ng·h/mL/mg and 1889 kg·ng·h/mL/mg, respectively. In addition, the fraction unbound at 1 µM in [7] stood at 0.036; in [15] it was 0.066. The CLint scaled was under 3 mL/min/kg in [8] and under 4.4 mL/min/kg in data set [14]. For the same compound, the results for the bioavailability in data set [9] and in data set [12] were 69% and 37%, respectively. For the same compound, the solubility at 2 h in [10] is 44 µg/mL (≈ 92.2 µM). For the same compound, the Papp at 18 h in data set [11] came to 3.63 ×10⁻⁶ cm/s. In data set [13], this compound gave an AUC(0-inf) of 5660 ng·h/mL. Besides, the predicted hepatic clearance (CLH) in [16] was 6.4 mL/min/kg. Also, the results for the clearance in [17] and in data set [19] were 6.4 mL/min/kg and 2.1 mL/min/kg, respectively. In addition, in data set [3], half-maximal inhibition (IC50) required 0.002 µM.

Values taken from ChEMBL document CHEMBL4616681, “Discovery of 3-Pyridyl Isoindolin-1-one Derivatives as Potent, Selective, and Orally Active Aldosterone Synthase (CYP11B2) Inhibitors” (J Med Chem, 2020).
